Compounds with a hit are over-represented: about 3.1% of the library has one in this group of screens.
GSIS activator – GLuc luminescence reporter in INS-1E cells, primary screen for activators of glucose-dependent secretion of insulin; INS-1E GLuc reporter insulin secretion, 2-3 h; activation, % at 16.6 µM; 370,000 tested, 0.61% active;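 active means lowest replicate activation of at least 40%, so every replicate reaches that level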;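 further: 0% = median of neutral control wells and 100% = median of IBMX positive control wells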
Cneo AK release – causes C. neoformans cell lysis. adenylate kinase release luminescence, 4 h; normalised: neutral wells 0, clomiphene wells 100. lysis activity, % at 15 µM. 360,000 tested, 0.2% active. AID 651654;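 active means mean lysis activity across replicates of at least 80%, whatever share of replicates individually reach that level; inactive means mean lysis activity below 80%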
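Test system: log-phase Cryptococcus neoformans yeast cells; Quantity: yeast cell density of 5 × 10^6 cells/mL; Buffer or medium: YPD; Doses: single compound concentration per well; Timing: 4 h at 37 °C static, read 1 h later; Measured by: AK luminescence; Read-out basis: lysis from increased AK signal; Control set: Clomiphene as positive control.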
CFTR F508del cor – correctors of CFTR F508del function in bronchial epithelial cells; 350,000 tested, 0.36% active; CFBE cells, YFP halide quenching; stimulated with forskolin plus potentiator P3; % fluorescence drop versus neutral controls; AID 720511; activity (quench increase), % at 7.58 µM;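 active means mean added fluorescence quench of at least 8% versus neutral control, with both replicates also reaching 8%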;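 further: cells transiently co-express mutant CFTR-F508del with the halide-sensitive YFP; corrector assay measuring rescue of mutant channel to the surface after 24 h compound exposure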
miR-122 sensor – miR-122 inhibition in Huh7 cells. Huh7 miR-122 Renilla luciferase sensor, 48 h; neutral wells = 0, positive control = 100. activation (reporter increase), % at 12.5 µM. 340,000 tested, 0.3% active. AID 602342;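 active means mean replicate activation score at least 90 and every replicate individually at or above 90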;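 further: higher luciferase means less miR-122 activity so hits act as miR-122 inhibitors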
Ecoli rRNA inh – inhibits bacterial ribosomal RNA function over humanized ribosomes; E. coli WT GFP vs humanized-ribosome RFP mutants, fluorescence, 24 h; active compounds read low; DMSO median 0, no signal -100; GFP signal change (wild-type ribosome), % (test concentration not listed); 350,000 tested, 1.6% active; AID 720706;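 active means significant combined selectivity score with lowered wild-type GFP, culture density cut under 30%, mutant RFP and density less affected; inactive means any of these conditions unmet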
Env fusion inh – blocks HIV Env-driven cell-cell fusion; HeLa-JRFL Env/CEM21 cell fusion, luciferase; inhibition, % at 12.3 µM; 360,000 tested, 1.1% active; AID 651610;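 active means mean replicate inhibition score of at least 50 and every replicate individually at or above 50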;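 further: 0% = plate neutral controls and 100% = maraviroc near 300 nM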
* marks the source's active call; other numbers are inactive results; nt = no result shown; [ ] = another dose, or the depositor's remark.

SMILES	GSIS activator	Cneo AK release	CFTR F508del cor	miR-122 sensor	Ecoli rRNA inh	Env fusion inh
Cc1ccc(C(CC(=O)N2CCCC2)c2ccccc2)c(O)c1 (centres undefined)	0.9	1.3	-3.9	7.6	-26.4*	1.7
C[C@H](CO)N1C[C@H](C)[C@H](CN(C)C(=O)CCN2CCCCC2)Oc2ncc(C#CCN(C)C)cc2C1=O	-11.2	4.0	nt	-0.3[16.7 µM]	0.5	10.1[16.7 µM]
Cc1ccc(Cl)cc1NC1=C/C(=N\S(=O)(=O)c2cccs2)c2ccccc2C1=O	-4.2	1.0	0.4	6.7	18.6	112.3*
COc1ccccc1N1CCN(C(=O)c2noc(C)c2[N+](=O)[O-])CC1	56.9*	-0.6	-1.5	nt	8.0	-2.9
COc1ccc(OC(F)(F)F)cc1CC1(C)C(=O)Nc2ccc(-c3ccsc3)cc21 (centres undefined)	1.3	-0.2	4.3	-5.2	4.7	58.5*
C[C@@H]1CN([C@@H](C)CO)C(=O)Cc2cc(NS(C)(=O)=O)ccc2O[C@H]1CN(C)CC1CC1	17.7	-11.5	1.9	-4.3[16.7 µM]	3.6	2.2[16.7 µM]
O=C(Nc1cccc(Cl)c1)N[C@H]1CC[C@@H](CCNC(=O)C2CCCC2)O[C@H]1CO	-8.5	-4.6	-0.4	5.5[16.7 µM]	-2.9	10.8[16.7 µM]
COc1cccc(-c2cc(-c3cccnc3)nc(N)c2C#N)c1	19.7	1.5	1.8	nt	17.5	13.3
CCOC(=O)c1ccc2c(c1)nc(SCC(=O)N1CCOCC1)n2CC	-9.4	nt	2.8	nt	-39.0*	7.1
C[C@H](CO)N1C[C@H](C)[C@@H](CN(C)CC2CC2)Oc2c(NC(=O)C3CC3)cccc2C1=O	11.1	-0.6	3.2	148.8*[16.7 µM]	1.7	44.3
COc1ccc(S(=O)(=O)NC[C@@H]2CC[C@H]3[C@H](CN3Cc3cc(F)ccc3F)O2)cc1	nt	nt	2.0	nt	nt	59.9*[16.7 µM]
C[C@@H]1CCCCO[C@@H](CN(C)Cc2ccc(C(F)(F)F)cc2)[C@@H](C)CN([C@@H](C)CO)C(=O)c2cc(NS(=O)(=O)c3cn(C)cn3)ccc2O1	-6.0	91.3*	-0.8	26.0[16.7 µM]	-0.3	-19.8[16.7 µM]
O=C(Nc1ccccc1N1CCCCC1)c1ccc(F)cc1	nt	-6.0	nt	-2.2	nt	nt
Cc1ccc(N2C(=O)c3cccc4c([N+](=O)[O-])ccc(c34)C2=O)c2cccnc12	12.4	-2.2	24.6*	24.5	5.7	-204.4
O=C(Nc1ccccc1)c1nc[nH]c1C(=O)NCCCCCCNC(=O)c1[nH]cnc1C(=O)Nc1ccccc1	nt	2.9	3.4	0.4	18.4	57.5*
C[C@@H]1CCCCO[C@@H](CN(C)C(=O)Nc2ccc(C(F)(F)F)cc2)[C@H](C)CN([C@@H](C)CO)C(=O)c2cc(NC(=O)Nc3ccc(F)cc3)ccc2O1	9.2	-4.9	7.9	-1.9[16.7 µM]	2.4	17.8[16.7 µM]
C[C@@H]1CN([C@@H](C)CO)C(=O)c2cc(NC(=O)Nc3ccc4c(c3)OCO4)ccc2O[C@@H]1CN(C)CC1CCCCC1	-2.9	-62.4	-0.7	22.0[16.7 µM]	2.0	4.9[16.7 µM]
CN1C(=O)c2cc(NC(=O)C3CCC3)ccc2OC[C@@H]2O[C@@H](CC(=O)NCc3ccccc3F)CC[C@H]21	13.3	nt	-0.8	nt	4.4	nt
CC(C)CCOP(=O)(c1ccccc1)c1ccccc1	64.4*	nt	nt	nt	nt	nt
Cc1ccc(-c2nc(CSCC(=O)N3CCN(c4ccccn4)CC3)c(C)o2)cc1	-24.5	-0.7	1.7	-4.8	-12.8	57.1*
CCCC(=O)N1CC2(CCN(C(=O)CC3CC3)CC2)c2c(n(C)c3cc(OC)ccc23)[C@H]1CO	-10.6	nt	nt	nt	-7.0	nt
Cc1ccc(NC(=O)c2ccc([N+](=O)[O-])o2)cc1S(=O)(=O)N1CCOCC1	-24.2	nt	nt	8.6	-23.4*	-202.7
C[C@H]1CN([C@@H](C)CO)C(=O)c2cccc(NC(=O)Nc3ccccc3)c2O[C@@H]1CN(C)Cc1ccc(C(F)(F)F)cc1	-9.0	0.6	-1.4	72.8[16.7 µM]	-3.9	18.3[16.7 µM]
COc1ccccc1/C=C/C(=O)Nc1nc(N)n(-c2ccccc2)n1	0.7	nt	nt	nt	-25.4*	2.9
CC(C)NC(=S)N(C)C1(c2ccccc2Cl)CCCCC1=O (centres undefined)	2.1	nt	nt	nt	nt	-18.7
SMILES	GSIS activator	Cneo AK release	CFTR F508del cor	miR-122 sensor	Ecoli rRNA inh	Env fusion inh
CCC(=O)N1C[C@H](C)[C@H](OC)CN(C)C(=O)c2ccc(NC(=O)c3cc(C)on3)cc2OC[C@H]1C	9.2	-2.8	1.4	3.6[16.7 µM]	0.1	8.2[16.7 µM]
COc1ccc(S(=O)(=O)Nc2cccc3c2O[C@@H](CN(C)Cc2ccc(C(F)(F)F)cc2)[C@H](C)CN([C@H](C)CO)C3=O)cc1	-6.4	41.9	-2.3	102.2*[16.7 µM]	-5.8	-115.7[16.7 µM]
Nc1nc2c(s1)CCc1ccccc1-2	-7.2	-8.0	0.2	10.3	-3.1	-30.7
CO[C@H]1CN(C)C(=O)c2cc(NC(=O)c3cccc(Oc4ccccc4)c3)ccc2OC[C@H](C)NC[C@H]1C	-6.4	nt	-3.9	-15.6[16.7 µM]	-4.2	nt
Cc1ccc2[nH]c3c(c2c1)CN(C(=O)CN1CCN(c2cccc(C)c2C)CC1)CC3	nt	0.8	nt	2.1	nt	nt
CCN(CC)CCOC(=O)c1ccc(N/C=C(/C#N)c2nc(-c3cccc(OC)c3)cs2)cc1	nt	0.8	2.7	1.3	nt	-4.5
Cc1cc(C(=O)N/N=C/C=C/c2ccccc2)c(C)o1	-15.7	nt	-3.6	nt	-24.8*	10.3
O=C1C2C3C=CC(CC3)C2C(=O)N1c1ccc(Br)cc1 (centres undefined)	2.1	1.5	-1.3	-2.7	3.4	24.4
CCN(CC)S(=O)(=O)c1cccc(NC(=O)CC2CCCC2)c1	-20.1	0.4	1.3	25.6	-5.5	-16.3
COc1cccc(OC)c1C(=O)Nc1ccc(N2CCN(C(=O)c3cccs3)CC2)cc1	-21.5	0.8	1.8	nt	-3.2	-0.8
CCn1c(SCC(=O)OC)nc2sc3c(c2c1=O)CC(C)(C)OC3	74.3*	-1.4	1.4	-2.7	-1.2	11.1
N#Cc1sc2nc3c(c(-c4cccnc4)c2c1N)CCC3	46.1*	2.8	nt	3.6	-19.0	nt
CCOC(=O)c1ccc2[nH]c3c(c2c1)CCCC3	11.8	-2.7	-2.2	-5.5	-27.4	-22.2
O=C(Cc1ccc(Cl)cc1Cl)Nc1ccncc1Cl	-30.7	-0.8	2.5	nt	-7.7	nt
CC(C)(C)OC(=O)CC[C@@H](C(=O)N1CCN(C(=O)OC(C)(C)C)CC1)n1cc(C(Cc2ccc(O)cc2)NC(=O)OC(C)(C)C)nn1 (some centres undefined)	-18.6	-1.8	4.5	-4.4	1.9	61.7*
O=C(N/N=C/C(Br)=C/c1ccccc1)C(O)c1ccccc1 (centres undefined)	10.5	-6.8	-0.1	17.0	-27.4*	-8.7
COc1cc2c(cc1OC)C(CSc1ccccc1C(=O)O)=NC(C)(C)C2	40.8*	nt	7.3	nt	-13.1	-3.8
C[C@@H]1CN([C@@H](C)CO)S(=O)(=O)c2ccc(-c3ccccc3)cc2O[C@H]1CN(C)S(C)(=O)=O	-24.3	7.9	-2.1	3.8[16.7 µM]	-8.5	57.2*[16.7 µM]
CC(=O)N1[C@@H](CO)[C@@H](c2ccccc2)C12CN(S(=O)(=O)c1ccccc1)C2	5.3	nt	0.5	nt	-0.8	nt
CC(=O)N1C[C@@H]2[C@H](c3ccccc31)[C@H](CO)N2C(=O)c1ccc(F)cc1	5.0	-0.5	-1.0	11.5[16.7 µM]	2.4	nt
CC(C)n1c(O)c(N=Nc2ccc(Cl)c(C(=O)O)c2)c2ccccc21	-4.2	-0.4	0.0	-1.7	-18.2*	3.7
